Here are results for two compounds from ChEMBL document CHEMBL3612019, “Revisiting 1,3,4-Oxadiazol-2-ones: Utilization in the Development of ABHD6 Inhibitors” (Bioorg Med Chem, 2015).

Assay [1] addresses T1, Lysophosphatidylserine lipase ABHD12 (Mus musculus) (UniProt Q99LR1).
T1 sequence (whole entry): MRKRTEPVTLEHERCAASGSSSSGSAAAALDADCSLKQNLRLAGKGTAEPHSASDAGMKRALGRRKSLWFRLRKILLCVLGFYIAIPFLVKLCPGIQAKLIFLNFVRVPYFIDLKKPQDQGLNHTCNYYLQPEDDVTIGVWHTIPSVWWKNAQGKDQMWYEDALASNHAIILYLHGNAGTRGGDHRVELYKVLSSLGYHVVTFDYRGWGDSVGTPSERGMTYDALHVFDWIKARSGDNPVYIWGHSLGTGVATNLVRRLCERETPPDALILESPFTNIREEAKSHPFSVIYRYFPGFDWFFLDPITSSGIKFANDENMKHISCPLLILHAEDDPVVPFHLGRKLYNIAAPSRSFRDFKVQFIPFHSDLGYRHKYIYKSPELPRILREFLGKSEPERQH
Kind of assay: Inhibition of ABHD12 in mouse whole brain membranes at 10 uM incubated for 1 hr by TAMRA-FP probe based competitive activity-based protein profiling assay. It counts as cell membranes. To be noted: Membrane. Summed up: (§1)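 Competitive ABPP on mouse brain membranes (100 µg) treated 1 h with DMSO or inhibitor. TAMRA-FP labelling then ran 1 h at RT (final probe 2 µM). Reaction was quenched with gel loading buffer and proteins resolved by 10% SDS–PAGE for fluorescent band read-out. WWL70 located the ABHD6 band. Gels are representative of two experiments.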

Assay [2] deals with T2, Monoacylglycerol lipase ABHD6 (Homo sapiens, UniProt Q9BV23).
T2 sequence (Q9BV23 whole entry): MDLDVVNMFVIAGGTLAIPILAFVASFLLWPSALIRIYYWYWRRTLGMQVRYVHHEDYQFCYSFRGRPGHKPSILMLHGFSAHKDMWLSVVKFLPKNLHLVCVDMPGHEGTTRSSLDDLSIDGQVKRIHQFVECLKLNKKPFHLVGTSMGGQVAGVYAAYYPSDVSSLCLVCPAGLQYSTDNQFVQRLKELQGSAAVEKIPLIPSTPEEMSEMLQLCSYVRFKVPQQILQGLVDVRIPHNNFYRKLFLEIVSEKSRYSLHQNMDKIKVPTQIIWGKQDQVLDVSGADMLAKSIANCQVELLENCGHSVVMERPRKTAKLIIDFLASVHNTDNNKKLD
Kind of assay: Inhibition of human ABHD6 expressed in HEK293 cells at 1 uM pre-incubated for 10 mins before 2-AG substrate addition followed by rapid 40 fold compound dilution measured after 30 mins by HPLC method. It counts as cell-based.

The target of assay [3] is T3, Monoacylglycerol lipase ABHD6 (Mus musculus) (UniProt Q8R2Y0).
T3 sequence (whole entry): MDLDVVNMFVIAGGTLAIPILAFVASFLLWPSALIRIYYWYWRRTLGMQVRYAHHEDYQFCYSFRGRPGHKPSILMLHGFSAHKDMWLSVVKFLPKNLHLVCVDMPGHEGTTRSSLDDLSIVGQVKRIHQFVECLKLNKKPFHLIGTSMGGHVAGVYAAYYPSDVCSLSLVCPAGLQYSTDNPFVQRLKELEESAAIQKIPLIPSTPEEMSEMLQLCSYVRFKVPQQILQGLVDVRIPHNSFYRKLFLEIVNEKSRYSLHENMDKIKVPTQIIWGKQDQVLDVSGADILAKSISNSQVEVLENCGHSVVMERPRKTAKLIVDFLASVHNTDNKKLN
In words: Inhibition of ABHD6 in mouse whole brain membranes at 10 uM incubated for 1 hr by TAMRA-FP probe based competitive activity-based protein profiling assay. It counts as cell membranes. To be noted: Membrane. The method in brief:
as §1

Assay [4] deals with Cannabinoid receptor 2 (Homo sapiens) (UniProt P34972). In words: Agonist activity at human CB2R expressed in CHO cell membranes at 10 uM by [35S]GTPgammaS binding assay. It counts as functional.
Assay [5] deals with T4, Fatty-acid amide hydrolase 1 (Homo sapiens) (UniProt O00519).
T4 sequence (whole entry): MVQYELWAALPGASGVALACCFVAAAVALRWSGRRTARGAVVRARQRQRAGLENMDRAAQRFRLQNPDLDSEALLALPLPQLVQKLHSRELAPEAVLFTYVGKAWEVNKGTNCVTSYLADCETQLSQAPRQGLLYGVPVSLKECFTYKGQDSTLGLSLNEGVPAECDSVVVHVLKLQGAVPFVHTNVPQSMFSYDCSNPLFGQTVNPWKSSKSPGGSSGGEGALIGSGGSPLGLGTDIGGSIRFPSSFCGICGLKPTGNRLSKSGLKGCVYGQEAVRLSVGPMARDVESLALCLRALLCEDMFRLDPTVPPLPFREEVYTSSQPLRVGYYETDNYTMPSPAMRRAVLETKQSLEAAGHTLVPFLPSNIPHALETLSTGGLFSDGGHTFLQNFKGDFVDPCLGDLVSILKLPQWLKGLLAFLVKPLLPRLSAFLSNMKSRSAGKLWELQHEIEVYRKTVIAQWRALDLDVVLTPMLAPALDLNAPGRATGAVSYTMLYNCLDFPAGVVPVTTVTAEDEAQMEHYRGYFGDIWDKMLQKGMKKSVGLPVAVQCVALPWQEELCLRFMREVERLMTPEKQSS
In words: Inhibition of human FAAH expressed in COS7 cell membranes at 20 uM pre-incubated for 10 mins before [3H]-AEA substrate addition by liquid scintillation counting. To be noted: COS-7.

Assay [6] addresses T5, Monoglyceride lipase (Mus musculus) (UniProt O35678).
T5 sequence (whole entry): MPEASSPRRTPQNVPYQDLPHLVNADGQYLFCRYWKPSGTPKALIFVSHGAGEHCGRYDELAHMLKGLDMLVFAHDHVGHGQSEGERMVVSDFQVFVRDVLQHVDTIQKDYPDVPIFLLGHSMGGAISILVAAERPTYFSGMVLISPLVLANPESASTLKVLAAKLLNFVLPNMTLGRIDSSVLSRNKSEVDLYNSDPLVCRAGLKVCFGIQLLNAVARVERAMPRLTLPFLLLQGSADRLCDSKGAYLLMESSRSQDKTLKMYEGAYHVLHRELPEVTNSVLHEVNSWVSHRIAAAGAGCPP
In words: Inhibition of MAGL in mouse whole brain membranes at 32.5 uM incubated for 1 hr by TAMRA-FP probe based competitive activity-based protein profiling assay. It counts as cell membranes. To be noted: Membrane. The method in brief:
as §1

Assay [7] concerns the target T2, Monoacylglycerol lipase ABHD6. In words: Inhibition of human ABHD6 expressed in HEK293 cells at 1 uM pre-incubated for 10 mins before 2-AG substrate addition followed by rapid 40 fold compound dilution measured after 60 mins by HPLC method. It counts as cell-based.

SMILES strings stand for the structures. Activity calls are given as the source filed them. The rule behind the calls is not given here.

Cannabinoid receptor 2 (Homo sapiens), sequence (P34972 whole entry): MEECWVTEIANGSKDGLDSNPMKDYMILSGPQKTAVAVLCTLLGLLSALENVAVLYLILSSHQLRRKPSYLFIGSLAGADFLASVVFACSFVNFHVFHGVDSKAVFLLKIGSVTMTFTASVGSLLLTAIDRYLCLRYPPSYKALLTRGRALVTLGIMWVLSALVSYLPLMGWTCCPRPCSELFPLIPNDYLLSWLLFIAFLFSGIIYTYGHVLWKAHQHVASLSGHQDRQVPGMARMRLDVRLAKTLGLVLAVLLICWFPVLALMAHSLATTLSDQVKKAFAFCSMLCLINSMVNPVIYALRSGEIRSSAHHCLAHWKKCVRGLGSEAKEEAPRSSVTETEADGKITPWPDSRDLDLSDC

As for `Nc1cccc(Cn2nc(Oc3ccccc3)oc2=O)c1`, the inhibition result in assay [1] was “Active”.

In the case of `COc1nn(Cc2cccc(N)c2)c(=O)o1`, the IC50 in assay [2] was 3.8 µM; in assay [7] it was 3.63 µM. The inhibition entry in assay [1] was “inactive”. In addition, the inhibition result in assay [3] and in assay [6] was “Active” in each case. The same compound gave an Activity in assay [4] of 107%. For the same compound, the inhibition in assay [5] amounted to 41%.
